Assay results as given in ChEMBL document CHEMBL1156352, “New antiviral cassane furanoditerpenes from Caesalpinia minax” (J Nat Prod, 2001).
Converted amounts (≈) assume the structure as drawn.

What was measured:
[1] = Cytotoxicity against human Hep2 cells; assay type: cell-based, HEp-2; conditions: read-out: LC50 (the source's name)
Human respirovirus 3 = experiment: Antiviral activity against Parainfluenza virus type 3 infected in human Hep2 cells assessed as inhibition of virus-induced cytopathogenic effect; assay type: functional, organism-based; conditions: Human respirovirus 3, HEp-2
Outline: (§1)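 Run in 96-well plates on Hep-2 cell monolayers, with ribavirin as positive control and an untreated infection control. Para3 virus suspension was added and CPE was scored under an inverted microscope. IC50 was the concentration that reduced CPE by 50% relative to virus control. TC50 was the concentration giving 50% cytotoxic effect.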

[2] = Therapeutic index, ratio of TC50 for human Hep2 cells to IC50 for Parainfluenza virus type 3; assay type: cell-based, HEp-2; conditions: read-out: TI; outline: as §1

| Structure (SMILES) | CC50 [1] [µg/mL] | IC50 (Human respirovirus 3) [µg/mL] | selectivity ratio [2] |
| --- | --- | --- | --- |
| C=C1c2ccoc2C[C@H]2[C@H]1[C@@H](OC(C)=O)[C@H](OC(C)=O)[C@@]1(O)C(C)(C)CC[C@H](OC(C)=O)[C@]21C [CAESALAMIN C] | 196 (≈ 414 µM) | 8.2 (≈ 17.3 µM) | 23.9 |
| CC(=O)O[C@@H]1[C@@H]2[C@H](Cc3occc3[C@]2(C)O)[C@@]2(C)[C@@H](OC(C)=O)CCC(C)(C)[C@]2(O)[C@H]1OC(C)=O [CAESALMIN D] | 182 (≈ 370 µM) | 9.6 (≈ 19.5 µM) | 19.1 |
| CC(=O)O[C@@H]1[C@@H]2[C@H](Cc3occc3[C@@]2(C)O)[C@@]2(C)[C@@H](OC(C)=O)CCC(C)(C)[C@]2(O)[C@H]1OC(C)=O [CAESALMIN E] | 165 (≈ 335 µM) | 10.3 (≈ 20.9 µM) | 16 |
| CO[C@]1(C)c2ccoc2C[C@H]2C1[C@@H](OC(C)=O)[C@H](OC(C)=O)[C@@]1(O)C(C)(C)CC[C@H](OC(C)=O)[C@]21C (stereo partly drawn) [CAESALMIN F] | 136 (≈ 269 µM) | 7.8 (≈ 15.4 µM) | 17.5 |
| CC1(C)CC[C@H](O)[C@]2(C)[C@H]3Cc4occc4[C@H]4C(=O)O[C@@H](C[C@@]12O)[C@@H]43 [CAESALMIN G] | 44.7 (≈ 129 µM) | 14.8 (≈ 42.7 µM) | 3 |
| CC[C@H](/C=C/[C@@H](C)[C@H]1CC[C@H]2[C@@H]3CC=C4C[C@@H](O)CC[C@]4(C)[C@H]3CC[C@]12C)C(C)C [STIGMASTEROL] | 137 (≈ 331 µM) | 37.5 (≈ 90.9 µM) | 3.6 |
